ChEMBL document CHEMBL1147917, “Synthesis and crystallographic analysis of benzophenone derivatives--the potential anti-inflammatory agents” (Bioorg Med Chem, 2007)
The source made the active and inactive calls. No cut-off for these calls is given here.

Key:
Rattus norvegicus [1] = assay: Antiinflammatory activity against carrageenan-induced paw edema in Albino rat assessed as oedema inhibition relative to control at 20 mg/kg, po; format: functional
In short: (§1)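 Rats given test compound orally; 30 min later, 0.2 mL of 1% carrageenan in 0.9% NaCl injected subcutaneously into plantar aponeurosis of the hind paw. Paw volume measured by water plethysmometer before and at 3 h. Mean paw-volume increase compared with a carrageenan-only control group of five rats. % inhibition = (1 − Gt/Gc) × 100. Values are means of three determinations.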

Rattus norvegicus [2] = assay: Antiinflammatory activity against carrageenan-induced paw edema in Albino rat assessed as oedema inhibition relative to control at 80 mg/kg, po; format: functional; in short: as §1
Rattus norvegicus [3] = assay: Antiinflammatory activity against carrageenan-induced paw edema in Albino rat assessed as oedema inhibition relative to control at 40 mg/kg, po; format: functional; in short: as §1
Rattus norvegicus [4] = assay: Toxicity in rat assessed as incidence of hyperaemia at 100 mg/kg, po; format: organism-based; parameters: dose 100 mg/kg, route oral; conditions: in vivo
In short: (§2)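 Groups of 10 rats (200–230 g), fasted 24 h, dosed orally; controls untreated. Sacrificed 5 h after dosing. Stomach and small intestine examined under microscope for hyperaemia, epithelial shedding, petechiae, frank haemorrhage, erosion or discrete ulceration with or without perforation. Result expressed as percentage of animals affected.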

Rattus norvegicus [5] = assay: Toxicity in rat assessed as incidence of hyperaemia at 200 mg/kg, po; format: organism-based; parameters: dose 200 mg/kg, route oral; conditions: in vivo; in short: as §2
Rattus norvegicus [6] = assay: Toxicity in rat assessed as incidence of hyperaemia at 400 mg/kg, po; format: organism-based; parameters: dose 400 mg/kg, route oral; conditions: in vivo; in short: as §2
Rattus norvegicus [7] = assay: Toxicity in rat assessed as incidence of ulcer at 200 mg/kg, po; format: organism-based; parameters: dose 200 mg/kg, route oral; conditions: in vivo; in short: as §2
Rattus norvegicus [8] = assay: Toxicity in rat assessed as incidence of ulcer at 100 mg/kg, po; format: organism-based; parameters: dose 100 mg/kg, route oral; conditions: in vivo; in short: as §2
Rattus norvegicus [9] = assay: Toxicity in rat assessed as incidence of ulcer at 400 mg/kg, po; format: organism-based; parameters: dose 400 mg/kg, route oral; conditions: in vivo; in short: as §2
Oryctolagus cuniculus = species: Oryctolagus cuniculus; assay: Inhibition of rabbit microsomal COX at 10 uM
In short: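 COX source: microsomal pellet from minced, homogenized rabbit distal colon mucosa in 0.1 M Tris, pH 8.0, used immediately. Microsomes preincubated with test agent 10 min at 37 °C in Tris-HCl pH 8.0 with 2 mM glutathione, 5 mM L-tryptophan and 1 µM haematin. Then 20 µM arachidonic acid plus [1-14C] tracer added for 5 min at 37 °C. PGE2 separated by isocratic HPLC; co-eluting radioactivity counted by scintillation. % inhibition calculated versus paired controls.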

Rattus norvegicus [10] = assay: Antiinflammatory activity against carrageenan-induced paw edema in po dosed Albino rat assessed as oedema inhibition; format: functional
[11] = Toxicity in ip dosed Albino mouse; format: organism-based; conditions: in vivo, read-out: ALD50
In short: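 Albino mice, 25–30 g, groups of 10, given test compounds intraperitoneally at different dose levels. Mortality per group recorded 24 h after dosing. Approximate 50% lethal dose (ALD50) calculated from mortality data by the Smith method.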

Structure (SMILES) | inhibition in vivo at 20 mg/kg (Rattus norvegicus [1]) [%] | inhibition in vivo at 80 mg/kg (Rattus norvegicus [2]) [%] | inhibition in vivo at 40 mg/kg (Rattus norvegicus [3]) [%] | Activity (Rattus norvegicus [4]) [%] | Activity (Rattus norvegicus [5]) [%] | Activity (Rattus norvegicus [6]) [%] | Activity (Rattus norvegicus [7]) [%] | Activity (Rattus norvegicus [8]) [%] | Activity (Rattus norvegicus [9]) [%] | inhibition (Oryctolagus cuniculus) [%] | ED50 (Rattus norvegicus [10]) [mg/kg] | LD50 [11] [mg/kg] | Activity (Oryctolagus cuniculus)
CCCCC1C(=O)N(c2ccccc2)N(c2ccccc2)C1=O [PHENYLBUTAZONE] | 30.1 | 55.1 | 33 | 25 | 50 | 80 | 65 | 35 | 90 | 85 | – | – | –
Cc1ccc(C(=O)c2cc(F)ccc2OC(=O)c2ccc(Cl)cc2)cc1 | 16.6 | 64.1 | 44.6 | 50 | 70 | 90 | 20 | 15 | 25 | 70 | 76.2 | > 1000 | –
Cc1ccc(OC(=O)c2ccccc2)c(C(=O)c2cccc(F)c2)c1 | 18.5 | 40.5 | 30.2 | 25 | 40 | 50 | 65 | 50 | 75 | – | 75.5 | > 1000 | inactive
Cc1ccc(OC(=O)c2ccccc2C)c(C(=O)c2ccccc2C)c1 | 17.5 | 64.8 | 33.9 | 50 | 70 | 90 | 30 | 20 | 40 | 70 | 78.9 | > 1000 | –
CC(=O)Oc1ccccc1C(=O)O [ASPIRIN] | 29.5 | 55.1 | 30.5 | 25 | 55 | 85 | 90 | 75 | 85 | 95 | 95.5 | – | –
Cc1ccc(C(=O)Oc2ccc(C)cc2C(=O)c2ccccc2)cc1 | 15.5 | 46.5 | 29.4 | 20 | 35 | 55 | 55 | 45 | 80 | – | 75.5 | > 1000 | inactive
Cc1ccc(OC(=O)c2ccccc2)c(C(=O)c2ccccc2)c1 | 15.1 | 56.4 | 29.9 | 40 | 60 | 100 | 20 | 10 | 40 | 20 | 78.6 | > 1000 | –
Cc1ccc(C(=O)Oc2ccc(F)cc2C(=O)c2ccc(C)cc2)cc1 | 20.5 | 50.5 | 35.5 | 30 | 55 | 90 | 25 | 20 | 45 | 30 | 70.1 | > 1000 | –
O=C(Oc1ccc(Cl)cc1C(=O)c1cccc(Cl)c1Cl)c1ccccc1 | 21.1 | 63.8 | 29.8 | 70 | 90 | 100 | 20 | 10 | 40 | 40 | 63.6 | > 1000 | –
Cc1ccc(C(=O)c2cc(C)ccc2OC(=O)c2ccc(Cl)cc2)cc1 | 31.4 | 85.5 | 46.5 | 25 | 50 | 75 | 25 | 15 | 18 | – | 57.3 | > 1000 | inactive
Cc1ccc(OC(=O)c2ccccc2)c(C(=O)c2ccc(Cl)cc2)c1 | 14.7 | 47.5 | 24.2 | 20 | 40 | 60 | 50 | 40 | 80 | – | 77.9 | > 1000 | inactive
Cc1ccc(C(=O)Oc2ccc(C)cc2C(=O)c2ccc(C)cc2)cc1 | 20.6 | 60.1 | 30.5 | 40 | 60 | 80 | 15 | 10 | 20 | 65 | 76.2 | > 1000 | –
Cc1ccc(C(=O)Oc2ccc(Cl)cc2C(=O)c2ccc(Cl)cc2)cc1 | 29.2 | 77.1 | 30.4 | 50 | 70 | 100 | 15 | 10 | 20 | 85 | 60.5 | > 1000 | –
O=C(Oc1ccc(Cl)cc1C(=O)c1ccc(Cl)cc1)c1ccc(Cl)cc1 | 35.5 | 60.1 | 48.5 | 60 | 80 | 100 | 10 | 5 | 15 | 60 | 65.5 | > 1000 | –
O=C(Oc1ccc(Br)cc1C(=O)c1ccc(Cl)cc1)c1ccc(Cl)cc1 | 23.4 | 77.1 | 46.5 | 50 | 70 | 100 | 10 | 5 | 25 | 87 | 61.5 | > 1000 | –
Cc1ccc(OC(=O)c2cccc(Cl)c2)c(C(=O)c2cccc(Cl)c2)c1 | 15.1 | 56.4 | 29.9 | 25 | 40 | 50 | 65 | 50 | 75 | – | 55.7 | > 1000 | inactive
